pIC50: −log10 of the molar value.
How the values were obtained:
[1] = target: PI3Kα (p110α/p85α) (Homo sapiens, UniProt P42336); assay: PI3Kα enzyme assay; type: biochemical
How it was run: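 Purchased recombinant PI3K enzyme (α, β, δ as p110/p85α; γ as p120γ) was mixed with the PIP2:3PS lipid substrate, and the reaction was started with ATP from a 250 µM solution. Luminescence was read by ADP-Glo. Inhibition was normalised to DMSO and no-enzyme controls, with IC50 averaged over two runs.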

[2] = target: mTOR enzyme (Homo sapiens, UniProt P42345); assay: mTOR enzyme assay; type: biochemical; conditions: for Selectivity: PI3Kα IC50 relative to mTOR IC50 (table column); for inhibitory activity against mTOR (in words): derivatives with a para-substituent group on R3

PI3Kα (p110α/p85α), sequence (P42336 whole entry): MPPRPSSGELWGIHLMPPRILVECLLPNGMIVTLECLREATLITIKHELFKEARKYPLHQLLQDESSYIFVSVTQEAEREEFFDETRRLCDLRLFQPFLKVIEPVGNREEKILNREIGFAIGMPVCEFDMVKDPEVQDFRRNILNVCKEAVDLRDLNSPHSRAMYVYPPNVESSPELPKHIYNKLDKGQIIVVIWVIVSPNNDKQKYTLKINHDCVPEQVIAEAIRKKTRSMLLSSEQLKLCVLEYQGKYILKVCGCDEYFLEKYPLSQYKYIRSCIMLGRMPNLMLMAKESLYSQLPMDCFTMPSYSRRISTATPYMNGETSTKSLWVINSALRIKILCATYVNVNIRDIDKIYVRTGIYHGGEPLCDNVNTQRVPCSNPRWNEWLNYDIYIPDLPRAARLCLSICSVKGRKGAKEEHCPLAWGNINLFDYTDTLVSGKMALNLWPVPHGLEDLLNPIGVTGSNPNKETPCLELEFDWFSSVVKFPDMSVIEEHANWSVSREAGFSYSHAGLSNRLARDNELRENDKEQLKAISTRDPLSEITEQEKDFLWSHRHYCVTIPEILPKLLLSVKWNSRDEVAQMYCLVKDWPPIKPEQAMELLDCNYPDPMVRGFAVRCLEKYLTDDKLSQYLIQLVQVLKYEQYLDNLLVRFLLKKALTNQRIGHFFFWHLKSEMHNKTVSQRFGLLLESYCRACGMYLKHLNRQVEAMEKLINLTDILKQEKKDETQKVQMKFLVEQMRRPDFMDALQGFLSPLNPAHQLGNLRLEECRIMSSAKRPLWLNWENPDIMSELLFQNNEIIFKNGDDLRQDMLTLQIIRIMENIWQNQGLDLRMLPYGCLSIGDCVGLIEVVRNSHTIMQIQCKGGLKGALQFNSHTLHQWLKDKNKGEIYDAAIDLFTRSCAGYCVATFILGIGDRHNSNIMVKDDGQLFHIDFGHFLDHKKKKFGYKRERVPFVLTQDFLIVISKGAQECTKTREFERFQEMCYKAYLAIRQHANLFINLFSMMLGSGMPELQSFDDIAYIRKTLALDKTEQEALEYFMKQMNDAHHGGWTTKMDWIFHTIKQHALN
PI3Kα (p110α/p85α), sequence (P27986 whole entry partner): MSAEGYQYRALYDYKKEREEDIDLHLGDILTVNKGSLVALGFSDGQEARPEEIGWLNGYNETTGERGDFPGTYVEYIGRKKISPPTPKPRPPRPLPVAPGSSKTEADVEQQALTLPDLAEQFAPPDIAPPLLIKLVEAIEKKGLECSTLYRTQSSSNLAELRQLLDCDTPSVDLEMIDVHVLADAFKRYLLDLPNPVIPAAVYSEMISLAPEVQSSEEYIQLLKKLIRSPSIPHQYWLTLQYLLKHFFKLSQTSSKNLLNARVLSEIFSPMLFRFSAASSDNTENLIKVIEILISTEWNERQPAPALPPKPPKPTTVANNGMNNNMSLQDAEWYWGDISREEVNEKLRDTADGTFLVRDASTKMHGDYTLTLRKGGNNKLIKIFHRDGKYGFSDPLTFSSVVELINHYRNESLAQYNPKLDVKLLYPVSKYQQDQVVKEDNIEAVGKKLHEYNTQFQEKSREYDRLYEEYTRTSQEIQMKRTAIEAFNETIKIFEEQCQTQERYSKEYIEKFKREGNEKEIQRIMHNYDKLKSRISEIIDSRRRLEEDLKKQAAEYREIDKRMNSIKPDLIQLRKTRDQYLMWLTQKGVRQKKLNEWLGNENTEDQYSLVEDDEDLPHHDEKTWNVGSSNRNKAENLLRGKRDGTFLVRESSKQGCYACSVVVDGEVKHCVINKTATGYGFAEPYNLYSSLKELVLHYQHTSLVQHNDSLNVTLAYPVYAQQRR

SMILES | pIC50 [1] | pIC50 [2] | Selectivity [2] | inhibition at 10 µM ([2]; read-out: mTOR enzyme inhibition rate) [%] | inhibitory activity against mTOR (in words) [2]
COCCCSc1nc2n(n1)C(c1cccc(OC)c1)C(C(=O)Nc1cccnc1)=C(C)N2 (stereo not shown) [1a, 7-(3-Methoxyphenyl)-2-((3-Methoxypropyl)Thio)-5-Methyl-N-(Pyridin-3-yl)-4,7-Dihydro-[1,2,4]Triazolo[1,5-a]Pyrimidine-6-Carboxamide] | 5.80 | 6.78 | 9 | 91.8 | –
COC(=O)CCSc1nc2n(n1)C(c1cccc(OC)c1)C(C(=O)Nc1cccc(F)c1)=C(C)N2 (stereo not shown) [2b, Methyl 3-((6-((3-Fluorophenyl)Carbamoyl)-7-(3-Methoxyphenyl)-5-Methyl-4,7-Dihydro-[1,2,4]Triazolo[1,5-a]Pyrimidin-2-yl)Thio)Propanoate] | 6.36 | 6.91 | 4 | – | –
COC(=O)CCSc1nc2n(n1)C(c1cccc(OC)c1)C(C(=O)Nc1cccc(C(C)=O)c1)=C(C)N2 (stereo not shown) [2d, Methyl 3-((6-((3-Acetylphenyl)Carbamoyl)-7-(3-Methoxyphenyl)-5-Methyl-4,7-Dihydro-[1,2,4]Triazolo[1,5-a]Pyrimidin-2-yl)Thio)Propanoate] | 6.64 | 7.64 | 10 | – | –
COc1cccc(C2C(C(=O)Nc3cncc(C)c3)=C(C)Nc3nc(SCCC4OCCO4)nn32)c1 (stereo not shown) [2f, 2-((2-(1,3-Dioxolan-2-yl)Ethyl)Thio)-7-(3-Methoxyphenyl)-5-Methyl-N-(5-Methylpyridin-3-yl)-4,7-Dihydro-[1,2,4]Triazolo[1,5-a]Pyrimidine-6-Carboxamide] | 6.71 | 7.55 | 7 | – | –
COc1ccc(NC(=O)C2=C(C)Nc3nc(SCCC4OCCO4)nn3C2c2cccc(OC)c2)cc1 (stereo not shown) [2h, 2-((2-(1,3-Dioxolan-2-yl)Ethyl)Thio)-7-(3-Methoxyphenyl)-N-(4-Methoxyphenyl)-5-Methyl-4,7-Dihydro-[1,2,4]Triazolo[1,5-a]Pyrimidine-6-Carboxamide] | 5.49 | 6.44 | 9 | – | –
COc1cccc(C2C(C(=O)Nc3cccc(C(C)=O)c3)=C(C)Nc3nc(SCCC4OCCO4)nn32)c1 (stereo not shown) [2i, 2-((2-(1,3-Dioxolan-2-yl)Ethyl)Thio)-N-(3-Acetylphenyl)-7-(3-Methoxyphenyl)-5-Methyl-4,7-Dihydro-[1,2,4]Triazolo[1,5-a]Pyrimidine-6-Carboxamide] | 5.57 | 7.04 | 29 | – | –
COc1cccc(C2C(C(=O)Nc3ccc(C(C)=O)cc3)=C(C)Nc3nc(SCCC4OCCO4)nn32)c1 (stereo not shown) [2j, 2-((2-(1,3-Dioxolan-2-yl)Ethyl)Thio)-N-(4-Acetylphenyl)-7-(3-Methoxyphenyl)-5-Methyl-4,7-Dihydro-[1,2,4]Triazolo[1,5-a]Pyrimidine-6-Carboxamide] | 6.02 | 6.74 | 5 | – | –
COC(=O)CCSc1nc2n(n1)C(c1cccc(O)c1)C(C(=O)Nc1cncc(C)c1)=C(C)N2 (stereo not shown) [3a, Methyl 3-((7-(3-Hydroxyphenyl)-5-Methyl-6-((5-Methylpyridin-3-yl) Carbamoyl)-4,7-Dihydro-[1,2,4] Triazolo[1,5-a]Pyrimidin-2-yl)Thio)Propanoate] | 5.45 | 6.59 | 14 | – | –
COC(=O)CCSc1nc2n(n1)C(c1ccc(O)cc1)C(C(=O)Nc1cncc(C)c1)=C(C)N2 (stereo not shown) [3b, Methyl 3-((7-(4-Hydroxyphenyl)-5-Methyl-6-((5-Methylpyridin-3-yl) Carbamoyl)-4,7-Dihydro-[1,2,4]Triazolo[1,5-a]Pyrimidin-2-yl)Thio)Propanoate] | < 5.00 | 5.66 | >5 | – | low inhibitory activity against mTOR
COC(=O)CCSc1nc2n(n1)C(c1ccccc1C)C(C(=O)Nc1cncc(C)c1)=C(C)N2 (stereo not shown) [3e, Methyl 3-((5-Methyl-6-((5-Methylpyridin-3-yl)Carbamoyl)-7-(o-Tolyl)-4,7-Dihydro-[1,2,4]Triazolo[1,5-a]pyrimidin-2-yl)Thio)Propanoate] | 5.56 | 6.32 | 6 | – | –
COC(=O)CCSc1nc2n(n1)C(c1cc(C)cc(C)c1)C(C(=O)Nc1cncc(C)c1)=C(C)N2 (stereo not shown) [3f, Methyl 3-((7-(3,5-Dimethylphenyl)-5-Methyl-6-((5-Methylpyridin-3-yl) Carbamoyl)-4,7-Dihydro-[1,2,4]Triazolo[1,5-a]Pyrimidin-2-yl)Thio)Propanoate] | 6.36 | 6.28 | 0.8 | – | –

More lines, now with the values ahead:

pIC50 [1] | pIC50 [2] | Selectivity [2] | inhibition at 10 µM ([2]; read-out: mTOR enzyme inhibition rate) [%] | inhibitory activity against mTOR (in words) [2] | SMILES
6.10 | 7.30 | 16 | – | – | COc1cccc(C2C(C(=O)Nc3cccnc3)=C(C)Nc3nc(SCCC4OCCO4)nn32)c1 (stereo not shown) [1b, 2-((2-(1,3-Dioxolan-2-yl)Ethyl)Thio)-7-(3-Methoxyphenyl)-5-Methyl-N-(Pyridin-3-yl)-4,7-Dihydro-[1,2,4]Triazolo[1,5-a]Pyrimidine-6-Carboxamide]
5.98 | 6.86 | 8 | – | – | COC(=O)CCSc1nc2n(n1)C(c1cccc(OC)c1)C(C(=O)Nc1ccc(OC)cc1)=C(C)N2 (stereo not shown) [2c, Methyl 3-((7-(3-Methoxyphenyl)-6-((4-Methoxyphenyl)Carbamoyl)-5-Methyl-4,7-Dihydro-[1,2,4]Triazolo[1,5-a]Pyrimidin-2-yl)Thio)Propanoate]
6.60 | 7.14 | 4 | – | – | COC(=O)CCSc1nc2n(n1)C(c1cccc(OC)c1)C(C(=O)Nc1ccc(C(C)=O)cc1)=C(C)N2 (stereo not shown) [2e, Methyl 3-((6-((4-Acetylphenyl)Carbamoyl)-7-(3-Methoxyphenyl)-5-Methyl-4,7-Dihydro-[1,2,4]Triazolo[1,5-a]Pyrimidin-2-yl)Thio)Propanoate]
6.07 | 6.50 | 3 | – | – | COc1cccc(C2C(C(=O)Nc3cccc(F)c3)=C(C)Nc3nc(SCCC4OCCO4)nn32)c1 (stereo not shown) [2g, 2-((2-(1,3-Dioxolan-2-yl)Ethyl)Thio)-N-(3-Fluorophenyl)-7-(3-Methoxyphenyl)-5-Methyl-4,7-Dihydro-[1,2,4]Triazolo[1,5-a]Pyrimidine-6-Carboxamide]
6.15 | 6.61 | 3 | – | – | COC(=O)CCSc1nc2n(n1)C(c1ccccc1)C(C(=O)Nc1cncc(C)c1)=C(C)N2 (stereo not shown) [3c, Methyl 3-((5-Methyl-6-((5-Methylpyridin-3-yl)carbamoyl)-7-Phenyl-4,7- Dihydro-[1,2,4]Triazolo[1,5-a]Pyrimidin-2-yl)Thio)Propanoate]
5.13 | 6.03 | 8 | – | low inhibitory activity against mTOR | COC(=O)CCSc1nc2n(n1)C(c1ccc(C)cc1)C(C(=O)Nc1cncc(C)c1)=C(C)N2 (stereo not shown) [3d, Methyl 3-((5-Methyl-6-((5-Methylpyridin-3-yl)Carbamoyl)-7-(p-Tolyl)-4,7 -Dihydro-[1,2,4]Triazolo[1,5-a]Pyrimidin-2-yl)Thio)Propanoate]
< 5.00 | 5.75 | >6 | – | low inhibitory activity against mTOR | COC(=O)CCSc1nc2n(n1)C(c1ccc(F)cc1)C(C(=O)Nc1cncc(C)c1)=C(C)N2 (stereo not shown) [3g, Methyl 3-((7-(4-Fluorophenyl)-5-Methyl-6-((5-Methylpyridin-3-yl)carbamoyl)-4,7-Dihydro-[1,2,4] Triazolo[1,5-a]Pyrimidin-2-yl)Thio)Propanoate]
6.13 | 6.49 | 2 | – | – | COC(=O)CCSc1nc2n(n1)C(c1cccc(F)c1)C(C(=O)Nc1cncc(C)c1)=C(C)N2 (stereo not shown) [3h, Methyl 3-((7-(3-Fluorophenyl)-5-Methyl-6-((5-Methylpyridin-3-yl)Carbamoyl)-4,7-Dihydro-[1,2,4] Triazolo[1,5-a]Pyrimidin-2-yl)Thio)Propanoate]

From paper PMC7220363 (Drug Design, Development and Therapy, 2020)
